Measurements reported in ChEMBL document CHEMBL4000155, “Synthesis and Antileukemic Activities of Piperlongumine and HDAC Inhibitor Hybrids against Acute Myeloid Leukemia Cells” (J Med Chem, 2016).
Calls of active or inactive are those of the source. The rule behind the calls is not given here.

How the values were obtained:
[1] = Antiproliferative activity against human CMY cells after 72 hrs in presence of SAHA by MTT assay; type: functional, cell-based
In short: (§1)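 AML cell lines grown in RPMI 1640 with 10% FBS (20% for MOLM-13), 2 mM L-glutamine and penicillin/streptomycin at 37 °C, 5% CO2. Ara-C-resistant HL-60 and CMK sublines came from stepwise cytarabine selection and were kept in 600 nM or 300 nM cytarabine respectively. Cells were treated 72 h. MTT 0.05 mg/mL, 3 h at 37 °C, DMSO solubilization, absorbance at 570 nm. IC50 given ± SEM.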

[2] = system: CMK; experiment: Antiproliferative activity against Ara-C resistant human CMK cells after 72 hrs in presence of SAHA by MTT assay; type: functional, cell-based; in short: as §1
[3] = system: U-937; experiment: Upregulation of Rad51 protein expression in p53 null human U937 cells assessed as ratio of Rad51 to beta-actin level at 2 uM after 24 hrs by Western blot analysis relative to control
[4] = system: U-937; experiment: Effect on SAHA-induced DNA damage in p53 null human U937 cells assessed as decrease in CHK1 expression level by measuring ratio of CHK1 to beta-actin level at 2 uM after 24 hrs by Western blot analysis relative to control; type: functional
In short: (§2)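 U937 cells treated 24 h, alone or PL+SAHA. Whole-cell lysates (protease/phosphatase inhibitors) immunoblotted for γH2AX, CHK1, RAD51, Bim and XIAP. Band densitometry normalised to β-actin, then expressed as fold change relative to the untreated control.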

[5] = system: U-937; experiment: Induction of apoptosis in p53 null human U937 cells at 4 uM after 24 hrs in presence of SAHA by annexin V-FITC/PI staining based flow cytometry; type: functional
[6] = system: MV4-11; experiment: Antiproliferative activity against human MV4-11 cells after 72 hrs in presence of SAHA by MTT assay; type: functional, cell-based; details: MV4-11, 72 h
[7] = system: MOLM-13; experiment: Antiproliferative activity against human MOLM13 cells harboring wild type p53/FLT3-ITD mutant after 72 hrs in presence of SAHA by MTT assay; type: functional, cell-based; details: MOLM-13, 72 h; in short: as §1
[8] = Antiproliferative activity against human CMS cells after 72 hrs in presence of SAHA by MTT assay; type: functional, cell-based; in short: as §1
[9] = target: T1, Protein deacetylase HDAC6 (Homo sapiens) (UniProt Q9UBN7); experiment: Effect on SAHA-induced HDAC6 inhibition in p53 null human U937 cells assessed as hyper acetylation of alpha tubulin at 1 uM after 4 hrs by Western blot analysis; type: cell-based
T1 sequence (whole entry): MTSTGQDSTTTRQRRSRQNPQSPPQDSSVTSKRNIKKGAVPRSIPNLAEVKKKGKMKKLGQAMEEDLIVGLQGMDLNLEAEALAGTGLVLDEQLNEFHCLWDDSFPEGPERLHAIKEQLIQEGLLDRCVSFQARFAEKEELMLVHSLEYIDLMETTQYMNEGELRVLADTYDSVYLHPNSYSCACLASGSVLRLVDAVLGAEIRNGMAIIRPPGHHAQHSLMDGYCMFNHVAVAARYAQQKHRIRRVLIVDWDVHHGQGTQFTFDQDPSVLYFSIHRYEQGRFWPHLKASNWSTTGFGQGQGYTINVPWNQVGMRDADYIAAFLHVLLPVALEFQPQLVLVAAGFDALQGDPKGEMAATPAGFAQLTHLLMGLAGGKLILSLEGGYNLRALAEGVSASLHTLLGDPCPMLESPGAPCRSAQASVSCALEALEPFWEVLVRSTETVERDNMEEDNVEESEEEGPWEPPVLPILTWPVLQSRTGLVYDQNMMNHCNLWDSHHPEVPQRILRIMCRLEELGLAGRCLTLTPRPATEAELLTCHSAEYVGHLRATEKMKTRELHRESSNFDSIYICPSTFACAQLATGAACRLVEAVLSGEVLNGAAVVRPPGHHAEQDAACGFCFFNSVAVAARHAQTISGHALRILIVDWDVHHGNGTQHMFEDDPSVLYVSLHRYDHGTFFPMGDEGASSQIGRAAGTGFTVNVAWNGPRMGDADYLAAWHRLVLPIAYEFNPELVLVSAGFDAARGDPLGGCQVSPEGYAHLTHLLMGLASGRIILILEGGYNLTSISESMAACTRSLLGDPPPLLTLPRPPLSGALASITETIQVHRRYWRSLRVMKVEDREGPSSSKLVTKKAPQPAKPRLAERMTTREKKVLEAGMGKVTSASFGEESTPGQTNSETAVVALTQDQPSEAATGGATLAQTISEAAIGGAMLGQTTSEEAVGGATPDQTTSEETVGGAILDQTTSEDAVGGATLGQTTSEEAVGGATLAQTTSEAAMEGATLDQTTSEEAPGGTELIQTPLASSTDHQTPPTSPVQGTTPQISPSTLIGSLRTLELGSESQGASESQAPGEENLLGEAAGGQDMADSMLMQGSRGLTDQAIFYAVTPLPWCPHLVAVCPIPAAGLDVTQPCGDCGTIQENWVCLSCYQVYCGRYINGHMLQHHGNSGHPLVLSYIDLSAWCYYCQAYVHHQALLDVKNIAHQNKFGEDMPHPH
In short: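 U937 cells treated at 1 μM for 4 h. Whole-cell lysates run on SDS-PAGE, transferred to PVDF and immunoblotted for acetyl-histone H4, histone H4, acetyl-α-tubulin and β-actin.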

[10] = system: U-937; experiment: Induction of apoptosis in p53 null human U937 cells at 4 uM after 24 hrs by annexin V-FITC/PI staining based flow cytometry; type: functional
In short: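 Human U937 AML cells (p53 null) in RPMI 1640 with 10% FBS, 2 mM L-glutamine, penicillin/streptomycin, 37 °C, 5% CO2. Exposed 24 h to compound alone or with SAHA; vehicle DMSO < 0.1% v/v. Annexin V-FITC/PI staining and flow cytometry, reported as % Annexin V+ cells. Three independent experiments in triplicate; one representative shown. EC50 taken as concentration giving 50% Annexin V+ cells versus vehicle.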

[11] = system: U-937; experiment: Induction of DNA damage in p53 null human U937 cells assessed as decrease in Rad51 expression level by measuring ratio of Rad51 to beta-actin level at 2 uM after 24 hrs by Western blot analysis relative to control; type: functional; in short: as §2
[12] = system: U-937; experiment: Induction of apoptosis in p53 null human U937 cells at 1 uM after 24 hrs by annexin V-FITC/PI staining based flow cytometry; type: functional
In short: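 Cells treated 24 h, single agents or SAHA+PL at 1:1 (each drug at the stated concentration). Annexin V-FITC/PI kit staining, then flow cytometry, reported as % Annexin V+ cells. Three independent experiments in triplicate, with data from one representative experiment. DMSO <0.1% vehicle control.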

[13] = system: U-937; experiment: Induction of apoptosis in p53 null human U937 cells assessed as PARP-1 cleavage after 24 hrs by Western blot analysis; type: functional, cell-based
In short: (§3)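 U937 cells exposed for 24 h. Lysates with protease/phosphatase inhibitors were separated by SDS-PAGE, transferred to PVDF and probed for PARP and cleaved caspase-3, with β-actin as loading control.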

[14] = system: U-937; experiment: Induction of apoptosis in p53 null human U937 cells assessed as caspase 3 cleavage after 24 hrs by Western blot analysis; type: functional, cell-based; in short: as §3

Row | Structure (SMILES) | IC50 [1] [nM] | IC50 [2] [nM] | Ratio [3] | Ratio [4] | Activity [5] [%] | IC50 [6] [nM] | IC50 [7] [nM] | IC50 [8] [nM] | Activity [9] | Activity [10] [%] | Ratio [11] | Activity [12] [%] | Activity [13] | Activity [14]
1 | COc1cc(/C=C/C(=O)N2CCC=CC2=O)cc(OC)c1OC [PIPLARTINE] | 442 | 422 | 1.4 | 0.8 | 81.1 | 289 | 934 | 1040 | inactive |  |  |  |  | 
2 | COc1cc(/C=C/C(=O)N2CCC=CC2=O)cc(OC)c1OCCCCCCC(=O)NO |  |  |  |  |  |  |  |  |  | 88.5 | 0.9 | 13.7 | Dose-dependent effect | Dose-dependent effect
